We go through one molecule from ChEMBL document CHEMBL4049460, “Trisubstituted Imidazoles with a Rigidized Hinge Binding Motif Act As Single Digit nM Inhibitors of Clinically Relevant EGFR L858R/T790M and L858R/T790M/C797S Mutants: An Example of Target Hopping” (J Med Chem, 2017).

Data set [1] deals with T1, Epidermal growth factor receptor (Homo sapiens, UniProt P00533, L858R/T790M). In words: Inhibition of recombinant human GST-tagged EGFR L858R/T790M double mutant cytoplasmic domain expressed in baculovirus expression system preincubated for 20 mins followed by addition of [33P]-ATP measured after 2 hrs by filter-binding method.
The nature of data set [2]: Solubility of the compound at pH 7.5 by UV-HPLC analysis. It is filed as physicochemical. Particulars: buffer, read-out: solubility. In a few lines:
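Solubility measured in the kinase assay buffer (pH 7.5); concentration determined by HPLC with UV detection.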

For data set [3], the species on record is Homo sapiens. In words: Selectivity ratio of IC50 for EGFR L858R/T790M double mutant (unknown origin) to IC50 for wild-type EGFR (unknown origin).
The target of data set [4] is Epidermal growth factor receptor (Homo sapiens, UniProt P00533). Nature of the data set: Binding affinity to wild-type human EGFR (669 to 1011 residues) expressed in bacterial system preincubated for 1 hr followed by 30 fold dilution measured after 5 hrs. The format is ADME. In a few lines: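 Competition binding against an immobilized active-site-directed ligand; Kd read out. Compound and kinase combined and equilibrated 1 h, then diluted 30-fold in reaction buffer and equilibrated a further 5 h (study arm B).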

Data set [5] addresses Epidermal growth factor receptor (Homo sapiens, UniProt P00533, L858R). In words: Binding affinity to human EGFR L858R mutant (669 to 1011 residues) expressed in bacterial system incubated for 1 hr. In a few lines: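 Competition binding: compound's ability to displace an immobilized, active-site-directed ligand from the kinase, reported as Kd. Compound and kinase were combined and equilibrated 1 h without dilution before read-out.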

For data set [6], the target named is T1, Epidermal growth factor receptor. In words: Binding affinity to human EGFR L858R/T790M double mutant (669 to 1011 residues) expressed in mammalian system incubated for 1 hr. In a few lines: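 Competition binding of inhibitor against an immobilized active-site-directed ligand; Kd read out. Compound and kinase combined and equilibrated for 1 h without dilution (study arm C).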

Data set [7] is filed under the species Homo sapiens. Nature of the data set: Inhibition of recombinant human N-terminally GST-His6 tagged EGFR del 747-752/P753S mutant (H672 to A1210 residues) C-terminal fragment harboring 3C cleavage site expressed in Baculovirus infected Sf9 cells assessed as residual activity at 1 uM in presence of [33-gamma]-ATP after 60 mins by scintillation counting method relative to control.

Data set [8] is filed under the species Homo sapiens. In words: Inhibition of recombinant human N-terminally GST-His6 tagged EGFR del 752-759 mutant (H672 to A1210 residues) C-terminal fragment harboring 3C cleavage site expressed in Baculovirus infected Sf9 cells assessed as residual activity at 1 uM in presence of [33-gamma]-ATP after 60 mins by scintillation counting method relative to control.

Data set [9] concerns Epidermal growth factor receptor (Homo sapiens), P00533 [G719S]. In words: Inhibition of recombinant human N-terminally GST-His6 tagged EGFR G719S mutant (H672 to A1210 residues) C-terminal fragment harboring 3C cleavage site expressed in Baculovirus infected Sf9 cells assessed as residual activity at 1 uM in presence of [33-gamma]-ATP after 60 mins by scintillation counting method relative to control.

Data set [10] concerns Epidermal growth factor receptor (Homo sapiens), P00533 [T790M]. In words: Inhibition of recombinant human N-terminally GST-His6 tagged EGFR T790M mutant (H672 to A1210 residues) C-terminal fragment harboring 3C cleavage site expressed in Baculovirus infected Sf9 cells assessed as residual activity at 1 uM in presence of [33-gamma]-ATP after 60 mins by scintillation counting method relative to control.

The subject of data set [11] is Epidermal growth factor receptor (Homo sapiens), P00533 [L858R,T790M]. Nature of the data set: Inhibition of recombinant human N-terminally GST-His6 tagged EGFR T790M/L858R double mutant (H672 to A1210 residues) C-terminal fragment harboring 3C cleavage site expressed in Baculovirus infected Sf9 cells assessed as residual activity at 1 uM in presence of [33-gamma]-ATP after 60 mins by scintillation counting method relative to control.

In the next data set the target is EGFR (wild-type) (Homo sapiens, UniProt P00533). In words: Inhibition of recombinant wild-type human N-terminally GST-His6 tagged EGFR (H672 to A1210 residues) C-terminal fragment harboring 3C cleavage site expressed in Baculovirus infected Sf9 cells assessed as residual activity at 1 uM in presence of [33-gamma]-ATP after 60 mins by scintillation counting method relative to control. The settings on record: read-out: Activity.

In data set [12] the target is Receptor tyrosine-protein kinase erbB-4 (Homo sapiens) (UniProt Q15303). Nature of the data set: Inhibition of recombinant human N-terminally GST-His6 tagged ERBB4 (R676 to V1307 residues) C-terminal fragment harboring thrombin cleavage site expressed in Baculovirus infected Sf9 cells assessed as residual activity at 1 uM in presence of [33-gamma]-ATP after 60 mins by scintillation counting method relative to control.
Sequence of Receptor tyrosine-protein kinase erbB-4 (Homo sapiens) (Q15303 whole entry, the tested form may be a part): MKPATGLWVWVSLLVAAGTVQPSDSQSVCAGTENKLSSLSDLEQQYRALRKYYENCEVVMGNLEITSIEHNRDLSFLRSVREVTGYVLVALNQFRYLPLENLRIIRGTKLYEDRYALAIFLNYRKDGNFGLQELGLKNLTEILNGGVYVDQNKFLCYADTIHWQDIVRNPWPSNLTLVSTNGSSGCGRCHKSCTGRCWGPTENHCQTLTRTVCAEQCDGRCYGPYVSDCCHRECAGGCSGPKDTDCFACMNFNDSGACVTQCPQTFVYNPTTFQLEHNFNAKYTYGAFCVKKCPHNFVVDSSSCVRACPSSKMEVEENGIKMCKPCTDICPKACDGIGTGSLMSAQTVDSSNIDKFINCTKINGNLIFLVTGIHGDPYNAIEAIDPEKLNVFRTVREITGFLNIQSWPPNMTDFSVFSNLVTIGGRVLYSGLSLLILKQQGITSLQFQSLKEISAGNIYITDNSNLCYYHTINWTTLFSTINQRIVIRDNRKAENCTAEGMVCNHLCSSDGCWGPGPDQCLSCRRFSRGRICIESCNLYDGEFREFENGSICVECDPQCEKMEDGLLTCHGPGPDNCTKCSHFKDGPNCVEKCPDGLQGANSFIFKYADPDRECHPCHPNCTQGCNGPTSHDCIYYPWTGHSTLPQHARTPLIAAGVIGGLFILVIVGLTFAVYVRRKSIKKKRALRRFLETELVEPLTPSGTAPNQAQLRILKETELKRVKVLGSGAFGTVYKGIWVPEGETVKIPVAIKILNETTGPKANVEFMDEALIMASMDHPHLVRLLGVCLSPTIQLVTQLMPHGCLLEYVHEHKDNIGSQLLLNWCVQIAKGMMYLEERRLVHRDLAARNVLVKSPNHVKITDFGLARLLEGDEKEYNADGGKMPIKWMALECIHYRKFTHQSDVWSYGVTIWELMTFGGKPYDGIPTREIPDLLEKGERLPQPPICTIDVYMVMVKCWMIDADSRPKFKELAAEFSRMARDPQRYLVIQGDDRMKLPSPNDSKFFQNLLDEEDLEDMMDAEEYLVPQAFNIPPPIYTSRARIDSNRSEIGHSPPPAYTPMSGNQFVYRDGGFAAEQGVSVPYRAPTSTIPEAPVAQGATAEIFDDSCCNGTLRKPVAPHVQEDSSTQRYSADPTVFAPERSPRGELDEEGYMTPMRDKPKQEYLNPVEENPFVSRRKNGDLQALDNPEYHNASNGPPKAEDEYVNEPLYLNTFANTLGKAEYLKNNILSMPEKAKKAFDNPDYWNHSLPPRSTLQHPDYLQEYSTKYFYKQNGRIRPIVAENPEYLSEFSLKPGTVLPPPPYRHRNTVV

Data set [13] addresses Tyrosine-protein kinase BTK (Homo sapiens) (UniProt Q06187). Nature of the data set: Inhibition of recombinant full-length human N-terminally GST-HIS6 tagged BTK (M1 to S659 residues) harboring 3C-cleavage site expressed in Baculovirus infected Sf9 cells assessed as residual activity at 1 uM in presence of [33-gamma]-ATP after 60 mins by scintillation counting method relative to control.

Data set [14] has as its target Casein kinase I isoform delta (Homo sapiens) (UniProt P48730). In words: Inhibition of CK1 delta (unknown origin) assessed as residual activity at 1 uM in presence of [33-gamma]-ATP after 60 mins by scintillation counting method relative to control.
Data set [15] concerns the target Mitogen-activated protein kinase 10 (Homo sapiens) (UniProt P53779). Nature of the data set: Inhibition of recombinant full-length human JNK3 (M1 to R426 residues) expressed in Escherichia coli assessed as residual activity at 1 uM in presence of [33-gamma]-ATP after 60 mins by scintillation counting method relative to control.
Data set [16] has as its target Mitogen-activated protein kinase kinase kinase kinase 4 (Homo sapiens) (UniProt O95819). In words: Inhibition of recombinant human N-terminally GST-His6 tagged MAP4K4 (A7 to W1320 residues) harboring 3C-cleavage site expressed in Baculovirus infected Sf9 cells assessed as residual activity at 1 uM in presence of [33-gamma]-ATP after 60 mins by scintillation counting method relative to control.

For data set [17], the target named is Serine/threonine-protein kinase 26 (Homo sapiens) (UniProt Q9P289). In words: Inhibition of recombinant full-length human MST4 (M1 to P416 residues) harboring thrombin cleavage site expressed in Baculovirus infected Sf9 cells assessed as residual activity at 1 uM in presence of [33-gamma]-ATP after 60 mins by scintillation counting method relative to control.
Sequence of Serine/threonine-protein kinase 26 (Homo sapiens) (Q9P289 2-416 limits assumed): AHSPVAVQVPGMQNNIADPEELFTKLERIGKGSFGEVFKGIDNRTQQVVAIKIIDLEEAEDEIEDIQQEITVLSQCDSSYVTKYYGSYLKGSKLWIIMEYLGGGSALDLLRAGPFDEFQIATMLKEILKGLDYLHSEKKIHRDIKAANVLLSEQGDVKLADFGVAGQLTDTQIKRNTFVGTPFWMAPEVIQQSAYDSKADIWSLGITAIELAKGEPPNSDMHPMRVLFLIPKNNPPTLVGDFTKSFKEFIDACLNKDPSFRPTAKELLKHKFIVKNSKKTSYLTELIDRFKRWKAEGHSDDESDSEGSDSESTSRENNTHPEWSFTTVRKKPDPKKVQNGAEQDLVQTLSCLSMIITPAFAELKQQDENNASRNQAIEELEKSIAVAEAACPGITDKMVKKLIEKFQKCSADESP

The target in data set [18] is Serine/threonine-protein kinase 25 (Homo sapiens) (UniProt O00506). In words: Inhibition of STK25 (unknown origin) assessed as residual activity at 1 uM in presence of [33-gamma]-ATP after 60 mins by scintillation counting method relative to control.
Sequence of Serine/threonine-protein kinase 25 (Homo sapiens) (O00506 whole entry, looked up, the tested form may be a part): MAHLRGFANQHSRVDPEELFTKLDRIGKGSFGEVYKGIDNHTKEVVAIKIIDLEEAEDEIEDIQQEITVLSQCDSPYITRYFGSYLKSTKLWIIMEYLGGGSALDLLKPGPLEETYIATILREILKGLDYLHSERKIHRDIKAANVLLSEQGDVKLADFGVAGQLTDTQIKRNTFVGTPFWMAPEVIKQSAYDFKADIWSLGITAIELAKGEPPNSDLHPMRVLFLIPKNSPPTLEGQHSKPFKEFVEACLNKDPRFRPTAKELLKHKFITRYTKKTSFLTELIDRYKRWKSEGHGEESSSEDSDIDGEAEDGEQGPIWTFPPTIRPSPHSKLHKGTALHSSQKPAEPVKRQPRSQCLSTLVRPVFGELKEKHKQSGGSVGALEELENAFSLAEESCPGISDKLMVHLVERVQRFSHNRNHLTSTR
For data set [19], the system named is Epidermal growth factor receptor (Homo sapiens), P00533 [L858R]. Nature of the data set: Ratio of Kd for human EGFR L858R mutant (669 to 1011 residues) after 1 hr to Kd for human EGFR L858R mutant (669 to 1011 residues) after 6 hrs. In a few lines: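 Kd from competition with an immobilized active-site-directed ligand […]. Ratio compares 1 h compound–kinase equilibration against an arm with 6 h overall equilibration.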

Converted amounts (≈) assume the structure as drawn. A value given as a limit tells only on which side of the number the result lay.

Sequence of Mitogen-activated protein kinase 10 (Homo sapiens) (P53779 whole entry, the tested form may be a part): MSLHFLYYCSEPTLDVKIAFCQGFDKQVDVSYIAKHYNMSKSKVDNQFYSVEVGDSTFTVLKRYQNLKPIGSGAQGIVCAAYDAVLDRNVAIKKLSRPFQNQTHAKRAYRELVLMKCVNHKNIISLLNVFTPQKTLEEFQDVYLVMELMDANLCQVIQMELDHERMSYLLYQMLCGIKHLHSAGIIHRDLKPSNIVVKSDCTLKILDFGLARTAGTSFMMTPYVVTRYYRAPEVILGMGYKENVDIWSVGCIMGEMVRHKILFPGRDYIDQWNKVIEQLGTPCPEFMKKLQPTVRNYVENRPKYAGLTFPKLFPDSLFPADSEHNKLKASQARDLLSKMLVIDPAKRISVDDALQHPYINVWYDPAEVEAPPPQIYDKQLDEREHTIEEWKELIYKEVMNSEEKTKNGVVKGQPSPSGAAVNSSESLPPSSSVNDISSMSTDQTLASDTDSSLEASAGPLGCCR
Sequence of Casein kinase I isoform delta (Homo sapiens) (P48730 whole entry, looked up, the tested form may be a part, canonical isoform): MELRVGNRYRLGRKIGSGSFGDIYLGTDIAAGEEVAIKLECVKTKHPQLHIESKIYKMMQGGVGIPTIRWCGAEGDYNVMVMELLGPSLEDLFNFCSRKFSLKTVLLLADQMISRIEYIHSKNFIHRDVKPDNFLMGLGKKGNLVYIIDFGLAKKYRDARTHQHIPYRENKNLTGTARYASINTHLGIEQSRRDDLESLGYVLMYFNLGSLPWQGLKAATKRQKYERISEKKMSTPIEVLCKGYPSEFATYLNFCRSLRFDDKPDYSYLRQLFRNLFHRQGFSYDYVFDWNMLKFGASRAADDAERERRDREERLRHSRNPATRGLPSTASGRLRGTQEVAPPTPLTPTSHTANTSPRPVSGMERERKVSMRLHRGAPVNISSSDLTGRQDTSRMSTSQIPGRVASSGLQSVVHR
Sequence of Tyrosine-protein kinase BTK (Homo sapiens) (Q06187 whole entry, the tested form may be a part): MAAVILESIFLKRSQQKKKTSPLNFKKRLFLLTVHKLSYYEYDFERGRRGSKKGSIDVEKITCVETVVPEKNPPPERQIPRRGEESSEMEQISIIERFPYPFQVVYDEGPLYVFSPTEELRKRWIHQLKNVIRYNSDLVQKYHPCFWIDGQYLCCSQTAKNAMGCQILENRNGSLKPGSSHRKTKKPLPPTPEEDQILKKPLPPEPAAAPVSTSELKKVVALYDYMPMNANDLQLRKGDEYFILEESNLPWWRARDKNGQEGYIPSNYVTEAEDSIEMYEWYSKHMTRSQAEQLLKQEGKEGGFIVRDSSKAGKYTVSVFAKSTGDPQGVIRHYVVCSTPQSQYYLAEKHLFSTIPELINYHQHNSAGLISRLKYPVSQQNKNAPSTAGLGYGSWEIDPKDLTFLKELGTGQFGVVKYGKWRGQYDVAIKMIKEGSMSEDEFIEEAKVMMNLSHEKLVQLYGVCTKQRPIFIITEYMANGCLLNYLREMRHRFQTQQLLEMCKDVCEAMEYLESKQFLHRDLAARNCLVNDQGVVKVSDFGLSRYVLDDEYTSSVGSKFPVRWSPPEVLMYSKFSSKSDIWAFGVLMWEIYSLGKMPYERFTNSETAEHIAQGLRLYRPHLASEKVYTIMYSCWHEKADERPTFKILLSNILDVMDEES
Sequence of Mitogen-activated protein kinase kinase kinase kinase 4 (Homo sapiens) (O95819 2-1239 limits assumed): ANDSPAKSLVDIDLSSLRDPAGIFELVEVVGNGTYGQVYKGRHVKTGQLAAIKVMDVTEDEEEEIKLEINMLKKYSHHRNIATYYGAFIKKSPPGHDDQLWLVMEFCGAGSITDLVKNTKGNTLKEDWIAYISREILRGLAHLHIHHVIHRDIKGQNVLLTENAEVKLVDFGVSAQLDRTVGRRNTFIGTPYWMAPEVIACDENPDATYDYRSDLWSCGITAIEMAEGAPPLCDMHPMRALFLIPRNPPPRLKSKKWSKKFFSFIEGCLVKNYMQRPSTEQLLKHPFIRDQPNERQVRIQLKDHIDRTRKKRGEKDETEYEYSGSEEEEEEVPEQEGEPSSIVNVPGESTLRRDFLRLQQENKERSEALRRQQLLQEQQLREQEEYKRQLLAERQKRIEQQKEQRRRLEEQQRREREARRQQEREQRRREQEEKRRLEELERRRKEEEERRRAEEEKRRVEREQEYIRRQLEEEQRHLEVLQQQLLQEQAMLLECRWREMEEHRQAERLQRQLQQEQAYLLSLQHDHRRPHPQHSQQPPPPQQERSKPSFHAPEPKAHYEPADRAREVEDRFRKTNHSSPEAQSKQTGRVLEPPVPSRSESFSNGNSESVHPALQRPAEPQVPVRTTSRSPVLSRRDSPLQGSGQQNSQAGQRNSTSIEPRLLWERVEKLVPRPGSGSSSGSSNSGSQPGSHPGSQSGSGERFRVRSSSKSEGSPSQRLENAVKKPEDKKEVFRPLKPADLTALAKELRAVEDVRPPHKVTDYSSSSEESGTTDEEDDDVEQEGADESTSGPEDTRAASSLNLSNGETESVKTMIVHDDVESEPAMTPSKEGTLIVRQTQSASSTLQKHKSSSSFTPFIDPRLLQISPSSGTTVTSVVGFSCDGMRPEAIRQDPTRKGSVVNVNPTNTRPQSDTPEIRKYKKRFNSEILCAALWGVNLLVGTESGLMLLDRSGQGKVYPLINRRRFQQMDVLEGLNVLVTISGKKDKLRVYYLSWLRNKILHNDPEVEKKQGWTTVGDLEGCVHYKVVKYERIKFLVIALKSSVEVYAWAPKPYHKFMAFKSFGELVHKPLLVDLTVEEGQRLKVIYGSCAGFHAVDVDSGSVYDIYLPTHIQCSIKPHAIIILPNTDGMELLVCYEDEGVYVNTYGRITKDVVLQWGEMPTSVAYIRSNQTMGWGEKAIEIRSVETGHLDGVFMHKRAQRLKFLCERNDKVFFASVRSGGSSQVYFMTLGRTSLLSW

Usually IC50 stands for the midpoint of a concentration-inhibition curve. In general, solubility refers to the dissolved amount per volume that the medium holds. One may read the Kd as the concentration at which binding is half-saturated. As to `C=CC(=O)Nc1cccc(-c2c[nH]c3nccc(-c4[nH]c(CCCO)nc4-c4ccc(F)cc4)c23)c1`, the IC50 in data set [1] stood at 1.52 nM. Besides, the solubility in data set [2] turned out to be 299 µg/mL (≈ 621 µM). In addition, the Ratio IC50 in the data set filed under Homo sapiens [3] was greater than 40. Also, the results for the Kd in [4], in [5] and in data set [6] were 3.4 nM, 0.93 nM and 13 nM, respectively. Moreover, the Activity in the data set filed under Homo sapiens [7] was determined as 4%; in the data set filed under Homo sapiens [8], 6%; in [9], 22%; in data set [10] it was 12%; in data set [11] it was 21%; in [12], 4%. For the same molecule, the Activity in data set [13] turned out to be 17%; in data set [14], 47%; in [15], 34%; in data set [16] it was 1%; in data set [17], 47%; in data set [18], 49%. Moreover, the activity at 1 h, 1 µM at EGFR (wild-type) was determined as 5%. Also, the Ratio in data set [19] was in the range of 3 to 5.
